Here are results for 64 molecules from PubChem BioAssay AID522 (The Scripps Research Institute Molecular Screening Center, 2006).

About 1,200 (1.8%) of roughly 65,000 compounds were called active.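 How the source made its calls: active means activation above the mean activation of all tested compounds plus 3 SD (cut at about 50% in these data); inactive means the rest.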 Many of the other results were omitted from the sample, so actives are more common in it than they were.

Steroidogenic factor 1 (Homo sapiens), sequence (Q13285 whole entry, looked up, the tested form may be a part): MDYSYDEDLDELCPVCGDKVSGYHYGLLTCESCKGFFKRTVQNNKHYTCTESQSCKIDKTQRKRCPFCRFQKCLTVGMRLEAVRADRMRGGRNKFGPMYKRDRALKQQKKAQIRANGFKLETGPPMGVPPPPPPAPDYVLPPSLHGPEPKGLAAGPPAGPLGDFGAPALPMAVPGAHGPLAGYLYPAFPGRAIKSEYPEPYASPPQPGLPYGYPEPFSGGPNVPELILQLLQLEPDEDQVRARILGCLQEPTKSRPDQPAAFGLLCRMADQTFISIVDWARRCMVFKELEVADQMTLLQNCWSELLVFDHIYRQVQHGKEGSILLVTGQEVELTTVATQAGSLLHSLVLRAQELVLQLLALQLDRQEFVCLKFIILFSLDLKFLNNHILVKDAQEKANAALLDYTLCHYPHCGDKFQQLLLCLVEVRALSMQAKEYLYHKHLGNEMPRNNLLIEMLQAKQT

The target of this experiment is Steroidogenic factor 1 (Homo sapiens) (UniProt Q13285). As to the kind of experiment: activators of human SF-1, primary screen, cell-based, CHO-K1, Gal4-SF-1 LBD, luciferase luminescence (AID 522). The conditions noted are these: CHO-K1 Gal4-SF-1 LBD luciferase reporter; at 10 µM; active compounds read high; % increase over DMSO SF-1-specific signal. Put shortly:
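Assay system: CHO-K1 cells co-transfected with Gal4 DBD–human SF-1 LBD, 5xGal4 luciferase reporter; doses: 10 µM only; incubation: 20 h compound exposure at 37 °C after 1 h cell settling; signal: luciferase light emission; evaluation: percent activation versus DMSO; repeats: one test per compound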
On the technique in general: In a reporter assay the amount or activity of a reporter protein is the signal.
Turning to `CS(=O)(=O)c1ccc2nc(NC(=O)C3C4C=CC(C4)C3C(=O)O)sc2c1` (centres undefined), the activation was 8.1% (inactive). Then `O=C(NCc1cn2ccsc2n1)Nc1ccc(Cl)cc1`, with -1.8% (inactive); and `COc1ccc(NC(=O)C2CCCN(S(=O)(=O)c3cccc4cccnc34)C2)cc1` (centres undefined), with 5.1% (inactive); and `COC(=O)c1sc(NC(=O)c2csc3c2CCCC3)nc1C`, with 50.9% (active). In the case of `CCOC(=O)c1cc(C)sc1NC(=O)C1CCC1`, the activation is 9.7% (inactive). Then `Cc1ccc(-c2noc(CCC(N)=O)n2)cc1`, with 9.8% (inactive); and `COc1ccc(CNC(=O)C2CCN(S(=O)(=O)N3CCOCC3)CC2)cc1`, with 18.7% (inactive). As for `Cc1ccccc1N1C(=O)C2ON(c3ccccc3)C(c3ccncc3)C2C1=O` (centres undefined), the activation was 5.4% (inactive). With `Cc1ccc(Cc2nc(-c3cccc(C)c3)no2)cc1`, the activation was 53.9% (active).

Turning to `Cc1nnc(Sc2nc3c(c(=O)[nH]c(=O)n3C)n2Cc2ccccc2)s1`, the activation was -15% (inactive). For the molecule `O=C(CCS(=O)(=O)c1ccccc1)Nc1nc2c(s1)CCCC2`, the activation was 3.8% (inactive). Take `COc1ccccc1N1CCN(C(=O)Cn2nnc(-c3cccs3)n2)CC1`: the activation is 5% (inactive). Under `CCCCOc1ccc(-c2ncc(C(=O)OCC)c(N)n2)cc1` stands 49.8% (active); under `CCc1ccccc1NC(=O)c1cccs1`, -5.6% (inactive); under `O=C(Oc1cccnc1)c1cc2ccccc2oc1=O`, -8.6% (inactive). Consider `O=C(COC(=O)c1ccccc1C(=O)c1ccccc1)c1ccco1`, for which the activation is -2.1% (inactive). For `COc1ccccc1Cc1nc(-c2ccc(C)cc2)no1`, the activation is 16.4% (inactive). Then `COc1ccc(-n2nnnc2SCC(=O)c2ccc(OC)c(OC)c2)cc1`, with -4.4% (inactive); and `Cc1ccc(-n2nc3cc(Cl)c(NC(=O)c4ccco4)cc3n2)cc1`, with 70.4% (active). Then `Cc1nc2c(c(=O)n1Cc1ccco1)c1nc3ccccc3nc1n2Cc1ccccc1`, with -2.3% (inactive); and `COC(=O)c1cc(Cl)c(NC(=O)c2ccco2)cc1OC`, with -3% (inactive).

As for `CCSc1nc(C)nc2c1oc1ccccc12`, the activation is -10.2% (inactive).

Regarding `CCN(CC(=O)Nc1ccc2c(c1)OCCO2)Cc1cc(=O)oc2cc(C)c(C)cc12`, the activation is -19.6% (inactive). In the case of `CC1C(c2ccccc2)=[N+]([O-])C2(CCCC2)N1O` (centres undefined), the activation was 18.6% (inactive).

Regarding `COc1cc(OC)c(C(=O)Nc2ccc(N(C)C)cc2)cc1OC`, the activation is 51.4% (active). `COC(=O)c1ccc(NC(=O)C(C)N2C(=O)c3ccccc3C2=O)cc1` (centres undefined): the activation is 11.6% (inactive).

`CCOc1ccc2nc(NCCNS(=O)(=O)c3ccccc3)c(C#N)cc2c1`: the activation is 9.2% (inactive). Under `O=C(Nc1ccc(Cl)cc1)c1ccsn1` stands 73.5% (active); under `CN(C(=O)c1ccno1)c1nnc(-c2cccnc2)s1`, -11.5% (inactive); under `COc1ccc(Cn2nnc3c(=O)[nH]c(C4CCN(C(=O)c5ccccc5Cl)CC4)nc32)cc1`, -2.2% (inactive). Then `Cc1ccc(OCC(=O)Nc2ccc(-c3nnc(-c4ccco4)o3)cc2)cc1`, with 65.5% (active); and `CCCNC(=O)Nc1ccccc1C(=O)Nc1ccc(OC)cc1`, with 7.4% (inactive); and `CCOC(=O)C1CCN(Cc2coc3ccc(Cl)cc3c2=O)CC1`, with -25.8% (inactive). In the case of `O=C(Nc1cccc(-c2nnc(-c3ccccc3)o2)c1)C1CCCO1` (centres undefined), the activation is 65.8% (active).

In the case of `Cc1nc2ccc(C(=O)N3CCSCC3)cc2s1`, the activation was 0.4% (inactive). Then `O=C(CSc1nnc2ccccn12)c1ccccc1`, with 55.3% (active); and `CN(C(=O)CSc1nnnn1-c1ccccc1)C1CCCCC1`, with 34.6% (inactive); and `CN(Cc1ccccc1)C(=O)CCNC(=O)Cn1cnc2ccccc2c1=O`, with -16% (inactive).

For `COc1ccc(N(C(=O)c2cccnc2)S(=O)(=O)c2ccc3c(c2)n(C)c(=O)n3C)cc1`, the activation is -24.3% (inactive). On to `O=C(Nc1ncccn1)c1cccs1`, for which the activation was 18.9% (inactive). Then `O=C(Nc1nnc(CCc2ccccc2)s1)C1CCCO1` (centres undefined), with 21.6% (inactive). Under `CCOC(=O)c1nc(-c2ccc3c(c2)OCO3)[nH]c1C` stands 46.3% (inactive); under `Cn1c(=NC(=O)C2CC2)sc2cc(F)cc(F)c21`, -2% (inactive); under `Cc1ccc(C(=O)NC2CC(C)(C)NC(C)(C)C2)c(C)c1`, 4.3% (inactive).

On to `COc1ccc(CCNC(=O)CSc2nc(C)nc3c2oc2ccccc23)cc1OC`, for which the activation is 27.4% (inactive). As to `O=C(c1cc(-c2ccccc2O)on1)N1CCCC1`, the activation was 20.3% (inactive). Under `CC(C)(C)c1ccc(C(=O)CSc2ncn[nH]2)cc1` stands 57.1% (active). Then `COC(=O)c1ccc(Oc2nc(NC(C)C)nc(SC)n2)cc1`, with 2.8% (inactive); and `COc1cc(OC)c(C(=O)NC2CCCCCC2)cc1OC`, with 2% (inactive). Consider `COc1ccc(CCNC(=O)c2cc(-c3ccc4c(c3)OCO4)on2)cc1OC`, for which the activation was 3.9% (inactive). For `Cc1cccc(NC(=O)c2ccc3ccccc3n2)n1`, the activation was 98.6% (active). Regarding `N#CC(=C1SC=CS1)c1nc(-c2ccccc2)cs1`, the activation is 80.9% (active). In the case of `Cc1ccc(C2CC(=O)NC(SCC(=O)OCc3ccccc3)=C2C#N)o1` (centres undefined), the activation is -4.2% (inactive). Under `Cc1occc1C(=O)Nc1nnc(-c2ccncc2)s1` stands 20.4% (inactive); under `CCCCCOC(=O)NCCOC(=O)Nc1ccc(C(=O)OCC)cc1`, -12.6% (inactive).

As for `COc1ccc(NS(=O)(=O)c2ccc(NC(=O)C(C)(C(F)(F)F)C(F)(F)F)cc2)nn1`, the activation is -13.6% (inactive). Then `CCOC(=O)c1ccn(-c2nc(-c3ccco3)cc(C(F)(F)F)n2)n1`, with 0.6% (inactive). With `O=S(=O)(NCC1CCCO1)c1ccc2ccccc2c1` (centres undefined), the activation is -16.7% (inactive). `C=C(C)Cn1c(SCC(=O)NCc2ccco2)nc2sc3c(c2c1=O)CCC3`: the activation was -1.8% (inactive). `CC(C)Cn1c(CCC(=O)O)ccc1-c1cccs1`: the activation is 2.5% (inactive). Under `O=C(CSCc1cccs1)N1CCCC1` stands 60.5% (active); under `CCOC(=O)C1CCCN(C(=O)c2ccc(CS(=O)(=O)c3ccc(Br)cc3)o2)C1` (centres undefined), 19.7% (inactive); under `CC(NC(=O)c1cc(-c2ccccc2)on1)c1ccccc1` (centres undefined), 1.6% (inactive).

Regarding `Cn1nnc(NC(=O)CSc2ncn[nH]2)n1`, the activation was 4.4% (inactive).
